In ChEMBL document CHEMBL4020804, “Minor phenolics from Angelica keiskei and their proliferative effects on Hep3B cells” (Bioorg Med Chem Lett, 2017):

Columns and labels:
[1] = system: Hep 3B2; assay: Cytoprotective activity against GOX-induced oxidative stress in human Hep3B cells assessed as increase in cell survival treated for 5 hrs with 15 mU/ml GOX challenge by MTT assay; assay type: functional, cell-based
In short: (§1)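 Cells plated at 7×10^4 per well; next day exposed for 5 h to compound (0.1–100 μM) with 15 mU/ml glucose oxidase in growth medium. Viability expressed relative to GOX-free cells; α-tocopherol positive control.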

[2] = system: Hep 3B2; assay: Proliferative activity against human Hep3B cells assessed as cell viability at 10 uM after 4 days by cell counting method relative to control; assay type: functional; settings: 96 h, read-out: Activity
In short: (§2)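 Hep3B kept in DMEM/10% FBS, 37°C, 5% CO2, then seeded at 1×10^5 cells/ml in medium containing compound (0.1–100 μM; DMSO-only control) in monolayer. Cells were checked daily by microscope for attachment and morphology, and counted after 4 days, in triplicate, in three independent experiments. Counts are given as % of the 0 μM group.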

[3] = system: Hep 3B2; assay: Proliferative activity against human Hep3B cells assessed as cell viability at 0.1 uM after 4 days by cell counting method relative to control; assay type: functional; settings: 96 h, read-out: Activity; in short: as §2
[4] = system: NIH3T3; assay: Cytoprotective activity against GOX-induced cytotoxicity in mouse NIH/3T3 cells assessed as LDH release at 1 uM treated for 5 hrs with 15 mU/ml GOX challenge by spectrophotometric method (reference value: 63.34 +/- 1.85%); assay type: functional
[5] = system: Hep 3B2; assay: Proliferative activity against human Hep3B cells assessed as cell viability at 100 uM after 4 days by cell counting method relative to control; assay type: functional; settings: 96 h, read-out: Activity; in short: as §2
[6] = system: Hep 3B2; assay: Cytotoxicity against human Hep3B cells assessed as effect on cell attachment at 0.1 to 100 uM measured every day during 4 days incubation period by microscopic method; assay type: cell-based; settings: hep 3b2, 96 h; in short: as §2
[7] = system: NIH3T3; assay: Cytoprotective activity against GOX-induced oxidative stress in mouse NIH/3T3 cells assessed as cell survival at 10 uM treated for 5 hrs with 15 mU/ml GOX challenge by MTT assay (reference value: 42.71 +/- 2.10%); assay type: functional; settings: NIH3T3, 5 h, read-out: Survival
[8] = system: Hep 3B2; assay: Cytoprotective activity against GOX-induced oxidative stress in human Hep3B cells assessed as cell survival at 10 uM treated for 5 hrs with 15 mU/ml GOX challenge by MTT assay (reference value: 41.51 +/- 1.39%); assay type: functional; settings: read-out: Survival
[9] = system: Hep 3B2; assay: Cytoprotective activity against GOX-induced cytotoxicity in human Hep3B cells assessed as LDH release at 1 uM treated for 5 hrs with 15 mU/ml GOX challenge by spectrophotometric method (reference value: 60.94 +/- 1.18%); assay type: functional
[10] = system: NIH3T3; assay: Cytoprotective activity against GOX-induced oxidative stress in mouse NIH/3T3 cells assessed as cell survival at 100 uM treated for 5 hrs with 15 mU/ml GOX challenge by MTT assay (reference value: 42.71 +/- 2.10%); assay type: functional; settings: NIH3T3, 5 h, read-out: Survival
[11] = system: Hep 3B2; assay: Proliferative activity against human Hep3B cells assessed as cell viability at 1 uM after 4 days by cell counting method relative to control; assay type: functional; settings: 96 h, read-out: Activity; in short: as §2
[12] = system: NIH3T3; assay: Cytoprotective activity against GOX-induced oxidative stress in mouse NIH/3T3 cells assessed as cell survival at 1 uM treated for 5 hrs with 15 mU/ml GOX challenge by MTT assay (reference value: 42.71 +/- 2.10%); assay type: functional; settings: NIH3T3, 5 h, read-out: Survival
[13] = system: Hep 3B2; assay: Cytoprotective activity against GOX-induced oxidative stress in human Hep3B cells assessed as cell survival at 0.1 uM treated for 5 hrs with 15 mU/ml GOX challenge by MTT assay (reference value: 41.51 +/- 1.39%); assay type: functional; settings: read-out: Survival
[14] = system: NIH3T3; assay: Cytoprotective activity against GOX-induced cytotoxicity in mouse NIH/3T3 cells assessed as LDH release at 10 uM treated for 5 hrs with 15 mU/ml GOX challenge by spectrophotometric method (reference value: 63.34 +/- 1.85%); assay type: functional
[15] = system: NIH3T3; assay: Cytoprotective activity against GOX-induced cytotoxicity in mouse NIH/3T3 cells assessed as LDH release at 100 uM treated for 5 hrs with 15 mU/ml GOX challenge by spectrophotometric method (reference value: 63.34 +/- 1.85%); assay type: functional
[16] = system: Hep 3B2; assay: Proliferative activity against human Hep3B cells assessed as cell viability after 4 days by cell counting method; assay type: functional, cell-based; in short: as §2
[17] = system: Hep 3B2; assay: Cytoprotective activity against GOX-induced oxidative stress in human Hep3B cells assessed as cell survival at 1 uM treated for 5 hrs with 15 mU/ml GOX challenge by MTT assay (reference value: 41.51 +/- 1.39%); assay type: functional; settings: read-out: Survival
[18] = system: NIH3T3; assay: Cytoprotective activity against GOX-induced oxidative stress in mouse NIH/3T3 cells assessed as increase in cell survival treated for 5 hrs with 15 mU/ml GOX challenge by MTT assay; assay type: functional, cell-based; in short: as §1
[19] = system: Hep 3B2; assay: Cytoprotective activity against GOX-induced cytotoxicity in human Hep3B cells assessed as LDH release at 10 uM treated for 5 hrs with 15 mU/ml GOX challenge by spectrophotometric method (reference value: 60.94 +/- 1.18%); assay type: functional
[20] = system: NIH3T3; assay: Cytoprotective activity against GOX-induced cytotoxicity in mouse NIH/3T3 cells assessed as decrease in LDH release treated for 5 hrs with 15 mU/ml GOX challenge by spectrophotometric method; assay type: functional, cell-based
[21] = system: Hep 3B2; assay: Cytoprotective activity against GOX-induced cytotoxicity in human Hep3B cells assessed as decrease in LDH release treated for 5 hrs with 15 mU/ml GOX challenge by spectrophotometric method; assay type: functional, cell-based
[22] = system: Hep 3B2; assay: Cytoprotective activity against GOX-induced cytotoxicity in human Hep3B cells assessed as LDH release at 100 uM treated for 5 hrs with 15 mU/ml GOX challenge by spectrophotometric method (reference value: 60.94 +/- 1.18%); assay type: functional
[23] = system: NIH3T3; assay: Cytoprotective activity against GOX-induced oxidative stress in mouse NIH/3T3 cells assessed as cell survival at 0.1 uM treated for 5 hrs with 15 mU/ml GOX challenge by MTT assay (reference value: 42.71 +/- 2.10%); assay type: functional; settings: NIH3T3, 5 h, read-out: Survival
[24] = system: Hep 3B2; assay: Cytotoxicity against human Hep3B cells assessed as effect on cell morphology at 0.1 to 100 uM measured every day during 4 days incubation period by microscopic method; assay type: cell-based; settings: hep 3b2, 96 h; in short: as §2
[25] = system: Hep 3B2; assay: Cytoprotective activity against GOX-induced oxidative stress in human Hep3B cells assessed as cell survival at 100 uM treated for 5 hrs with 15 mU/ml GOX challenge by MTT assay (reference value: 41.51 +/- 1.39%); assay type: functional; settings: read-out: Survival
[26] = system: Hep 3B2; assay: Cytoprotective activity against GOX-induced cytotoxicity in human Hep3B cells assessed as LDH release at 0.1 uM treated for 5 hrs with 15 mU/ml GOX challenge by spectrophotometric method (reference value: 60.94 +/- 1.18%); assay type: functional
[27] = system: NIH3T3; assay: Cytoprotective activity against GOX-induced cytotoxicity in mouse NIH/3T3 cells assessed as LDH release at 0.1 uM treated for 5 hrs with 15 mU/ml GOX challenge by spectrophotometric method (reference value: 63.34 +/- 1.85%); assay type: functional

| SMILES | Activity [1] | Activity [4] [%] | viability at 10 µM [7] [%] | viability at 10 µM [8] [%] | Activity [9] [%] | viability at 100 µM [10] [%] | viability at 1 µM [12] [%] | viability at 0.1 µM [13] [%] | Activity [14] [%] | Activity [15] [%] | viability at 1 µM [17] [%] | Activity [18] | Activity [19] [%] | Activity [20] | Activity [21] | Activity [22] [%] | viability at 0.1 µM [23] [%] | viability at 100 µM [25] [%] | Activity [26] [%] | Activity [27] [%] | further results |
| --- | --- | --- | --- | --- | --- | --- | --- | --- | --- | --- | --- | --- | --- | --- | --- | --- | --- | --- | --- | --- | --- |
| C/C=C(/C)C(=O)O[C@@H]1c2c(ccc3ccc(=O)oc23)OC(C)(C)[C@@H]1O[C@@H]1O[C@H](CO)[C@@H](O)[C@H](O)[C@H]1O | Dose-dependent effect | 21.12 | 75.8 | 76.9 | 19.57 | 93.8 | 64.5 | 59.2 | 9.25 | 5.75 | 65.3 | Dose-dependent effect | 10.28 | Dose-dependent effect | Dose-dependent effect | 6.16 | 58.6 | 91.2 | 28.01 | 29.9 | viability at 10 µM [2]: 113%; viability at 0.1 µM [3]: 101%; viability at 100 µM [5]: 114%; Activity [6]: Non-Toxic; viability at 1 µM [11]: 102%; Activity [16]: Dose-dependent effect; Activity [24]: Non-Toxic |
| O=C(/C=C/c1ccc(O)cc1)c1ccc(O)cc1O [ISOLIQUIRITIGENIN] | Dose-dependent effect | 26.03 | 71.9 | 66.2 | 24.29 | 82.9 | 59.2 | 41.9 | 22.67 | 8.85 | 62.9 | Dose-dependent effect | 21.06 | Dose-dependent effect | Dose-dependent effect | 10.1 | 44.8 | 75.3 | 27.14 | 44.26 | viability at 10 µM [2]: 109%; viability at 0.1 µM [3]: 101%; viability at 100 µM [5]: 126%; Activity [6]: Non-Toxic; viability at 1 µM [11]: 103%; Activity [16]: Dose-dependent effect; Activity [24]: Non-Toxic |
| CO[C@H]1c2c(ccc3ccc(=O)oc23)O[C@@H]1C(C)(C)O | Dose-dependent effect | 6.59 | 118 | 100 | 10.56 | 129 | 93 | 69.2 | 4.2 | 1.89 | 87.1 | Dose-dependent effect | 5.66 | Dose-dependent effect | Dose-dependent effect | 2.59 | 69 | 112 | 14.07 | 15.41 | viability at 10 µM [2]: 147%; viability at 0.1 µM [3]: 106%; viability at 100 µM [5]: 163%; Activity [6]: Non-Toxic; viability at 1 µM [11]: 118%; Activity [16]: Dose-dependent effect; Activity [24]: Non-Toxic |
| Cc1c(C)c2c(c(C)c1O)CC[C@@](C)(CCC[C@H](C)CCC[C@H](C)CCCC(C)C)O2 [ALPHA-TOCOPHEROL] | Dose-dependent effect | 22.37 | 69.1 | 70.7 | 21.14 | 77.9 | 65.8 | 62.2 | 15.02 | 10.51 | 66.8 | Dose-dependent effect | 18.89 | Dose-dependent effect | Dose-dependent effect | 13 | 61.2 | 79.6 | 25.13 | 26.51 |  |
| CC(C)=CCCC(C)(O)C1Cc2c(O)ccc(C(=O)/C=C/c3ccc(O)cc3)c2O1 (stereo not given) | Dose-dependent effect | 21.87 | 57.5 | 62.1 | 19.53 | 77.8 | 44.4 | 42.9 | 15 | 12.35 | 49 | Dose-dependent effect | 19.08 | Dose-dependent effect | Dose-dependent effect | 8.14 | 43.5 | 76 | 25.13 | 27.7 | viability at 10 µM [2]: 104%; viability at 0.1 µM [3]: 100%; viability at 100 µM [5]: 113%; Activity [6]: Non-Toxic; viability at 1 µM [11]: 102%; Activity [16]: Dose-dependent effect; Activity [24]: Non-Toxic |
| O=C(CCc1ccc(O)cc1)c1ccc(O)cc1O [DAVIDIGENIN] | Dose-dependent effect | 15.74 | 113 | 94.9 | 18.61 | 123 | 84 | 59.3 | 12.69 | 3.1 | 83.4 | Dose-dependent effect | 11.83 | Dose-dependent effect | Dose-dependent effect | 4.16 | 60.6 | 104 | 22.37 | 24.04 | viability at 10 µM [2]: 116%; viability at 0.1 µM [3]: 104%; viability at 100 µM [5]: 140%; Activity [6]: Non-Toxic; viability at 1 µM [11]: 106%; Activity [16]: Dose-dependent effect; Activity [24]: Non-Toxic |
